Measured values taken from ChEMBL document CHEMBL1123503, “Synthesis and biological activity of 3-amino-5-(3,5-diamino-6-chloropyrazin-2-yl)-1,2,4-oxadiazole: an amiloride prodrug” (1986).
Where “and” joins values, the source holds several entries; their conditions need not be identical. Equal entries are not always repeated.

tested on: Canis familiaris; experiment: Compound was evaluated for percentage recovery from urine after administration of 0.1 mg/kg dose; format: functional, organism-based; set-up: dose 0.1 mg/kg; conditions: Canis lupus familiaris
Method in brief: (§1)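 Catheterized mongrel dogs (average 14-16 kg, 6 per group) were given oral doses of 0.1-1.0 mg/kg. Urine was collected at 0-6 h and 6-24 h. Each 1-mL aliquot was partitioned between saturated Na2CO3 and ethyl acetate, and the organic phase was back-extracted into 0.5 N HCl. Amiloride in the acid phase was read spectrofluorometrically (excitation 365 nm, emission 420 nm). Results are mean ± SD, with % recovery.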

SMILES | Recovery
N=C(N)NC(=O)c1nc(Cl)c(N)nc1N [AMILORIDE] | 41.4% and 40%

tested on: Canis familiaris; experiment: Compound was evaluated for percentage recovery from urine after administration of 0.3 mg/kg dose; format: functional, organism-based; set-up: dose 0.3 mg/kg; conditions: Canis lupus familiaris; method in brief: as §1

SMILES | Recovery [%]
N=C(N)NC(=O)c1nc(Cl)c(N)nc1N [AMILORIDE] | 29.3

tested on: Rattus norvegicus; experiment: Compound was evaluated for diuretic activity determined by the ability to induce electrolytic excretion (K+) at a time period of 0-24 hr for dose 3 mg/kg; format: functional, Urine; conditions: not given
Method in brief: (§2)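 Female Sprague-Dawley rats weighing 160-170 g were dosed orally at 3, 9, 27 or 81 mg/kg, housed three per cage, with three cages per dose. Urinary Na+, K+ and Cl- (mequiv × 100) and urine volume (mL) were measured over 0-5 h and 0-24 h after dosing. A placebo group was run alongside.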

SMILES | Diuretic effect
N=C(N)NC(=O)c1nc(Cl)c(N)nc1N [AMILORIDE] | 83

tested on: Rattus norvegicus; experiment: Compound was evaluated for diuretic activity determined by the ability to induce electrolytic excretion (K+) at a time period of 0-24 hr for dose 81 mg/kg; format: functional, Urine; set-up: unit: mequiv × 100; conditions: not given; method in brief: as §2

SMILES | Diuretic effect
N=C(N)NC(=O)c1nc(Cl)c(N)nc1N [AMILORIDE] | 47

tested on: Rattus norvegicus; experiment: Compound was evaluated for diuretic activity determined by the ability to induce electrolytic excretion (K+) at a time period of 0-24 hr for dose 9 mg/kg; format: functional, Urine; conditions: not given; method in brief: as §2

SMILES | Diuretic effect
N=C(N)NC(=O)c1nc(Cl)c(N)nc1N [AMILORIDE] | 67

tested on: Rattus norvegicus; experiment: Compound was evaluated for diuretic activity determined by the ability to induce electrolytic excretion (K+) at a time period of 0-5 hr for dose 27 mg/kg; format: functional, Urine; conditions: not given; method in brief: as §2

SMILES | Diuretic effect
N=C(N)NC(=O)c1nc(Cl)c(N)nc1N [AMILORIDE] | 7

tested on: Rattus norvegicus; experiment: Compound was evaluated for diuretic activity determined by the ability to induce electrolytic excretion (K+) at a time period of 0-5 hr for dose 3 mg/kg; format: functional, Urine; conditions: not given; method in brief: as §2

SMILES | Diuretic effect
N=C(N)NC(=O)c1nc(Cl)c(N)nc1N [AMILORIDE] | 5

tested on: Rattus norvegicus; experiment: Compound was evaluated for diuretic activity determined by the ability to induce electrolytic excretion (K+) at a time period of 0-5 hr for dose 81 mg/kg; format: functional, Urine; conditions: not given; method in brief: as §2

SMILES | Diuretic effect
N=C(N)NC(=O)c1nc(Cl)c(N)nc1N [AMILORIDE] | 6

tested on: Rattus norvegicus; experiment: Compound was evaluated for diuretic activity determined by the ability to induce electrolytic excretion (K+) at a time period of 0-5 hr for dose 9 mg/kg; format: functional, Urine; conditions: not given; method in brief: as §2

SMILES | Diuretic effect
N=C(N)NC(=O)c1nc(Cl)c(N)nc1N [AMILORIDE] | 6

tested on: Rattus norvegicus; experiment: Compound was evaluated for diuretic activity determined by the ability to induce electrolytic excretion (Na+) at a time period of 0-24 hr for dose 27 mg/kg; format: functional, Urine; conditions: not given; method in brief: as §2

SMILES | Diuretic effect
N=C(N)NC(=O)c1nc(Cl)c(N)nc1N [AMILORIDE] | 206

tested on: Rattus norvegicus; experiment: Compound was evaluated for diuretic activity determined by the ability to induce electrolytic excretion (Na+) at a time period of 0-24 hr for dose 3 mg/kg; format: functional, Urine; conditions: not given; method in brief: as §2

SMILES | Diuretic effect
N=C(N)NC(=O)c1nc(Cl)c(N)nc1N [AMILORIDE] | 153

tested on: Rattus norvegicus; experiment: Compound was evaluated for diuretic activity determined by the ability to induce electrolytic excretion (Na+) at a time period of 0-24 hr for dose 81 mg/kg; format: functional, Urine; conditions: not given; method in brief: as §2

SMILES | Diuretic effect
N=C(N)NC(=O)c1nc(Cl)c(N)nc1N [AMILORIDE] | 458

tested on: Rattus norvegicus; experiment: Compound was evaluated for diuretic activity determined by the ability to induce electrolytic excretion (Na+) at a time period of 0-24 hr for dose 9 mg/kg; format: functional, Urine; conditions: not given; method in brief: as §2

SMILES | Diuretic effect
N=C(N)NC(=O)c1nc(Cl)c(N)nc1N [AMILORIDE] | 207

tested on: Rattus norvegicus; experiment: Compound was evaluated for diuretic activity determined by the ability to induce electrolytic excretion (Na+) at a time period of 0-5 hr for dose 27 mg/kg; format: functional, Urine; conditions: not given; method in brief: as §2

SMILES | Diuretic effect
N=C(N)NC(=O)c1nc(Cl)c(N)nc1N [AMILORIDE] | 180

tested on: Rattus norvegicus; experiment: Compound was evaluated for diuretic activity determined by the ability to induce electrolytic excretion (Na+) at a time period of 0-5 hr for dose 3 mg/kg; format: functional, Urine; conditions: not given; method in brief: as §2

SMILES | Diuretic effect
N=C(N)NC(=O)c1nc(Cl)c(N)nc1N [AMILORIDE] | 156

tested on: Rattus norvegicus; experiment: Compound was evaluated for diuretic activity determined by the ability to induce electrolytic excretion (Na+) at a time period of 0-5 hr for dose 81 mg/kg; format: functional, Urine; conditions: not given; method in brief: as §2

SMILES | Diuretic effect
N=C(N)NC(=O)c1nc(Cl)c(N)nc1N [AMILORIDE] | 158

tested on: Rattus norvegicus; experiment: Compound was evaluated for diuretic activity determined by the ability to induce electrolytic excretion (Na+) at a time period of 0-5 hr for dose 9 mg/kg; format: functional, Urine; conditions: not given; method in brief: as §2

SMILES | Diuretic effect
N=C(N)NC(=O)c1nc(Cl)c(N)nc1N [AMILORIDE] | 162

tested on: Rattus norvegicus; experiment: Compound was evaluated for diuretic activity to induce electrolytic excretion (Cl-) at a time period of 0-24 hr for dose 3 mg/kg; format: functional, Urine; conditions: not given
Method in brief: (§3)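 Female Sprague-Dawley rats (160-170 g) were dosed orally at 3-81 mg/kg, with a placebo group. Housing was three rats per cage and three cages per dose. Urinary Na+, K+ and Cl- (mequiv × 100) and urine volume were measured over 0-5 h and 0-24 h.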

SMILES | Diuretic effect
N=C(N)NC(=O)c1nc(Cl)c(N)nc1N [AMILORIDE] | 139

tested on: Rattus norvegicus; experiment: Urine volumes was determined at time period of 0-5 hours for dose 27 mg/kg; format: functional; conditions: not given; method in brief: as §3

SMILES | Diuretic effect
N=C(N)NC(=O)c1nc(Cl)c(N)nc1N [AMILORIDE] | 3.4

tested on: Rattus norvegicus; experiment: Urine volumes was determined at time period of 0-5 hours for dose 9 mg/kg; format: functional; conditions: not given; method in brief: as §3

SMILES | Diuretic effect
N=C(N)NC(=O)c1nc(Cl)c(N)nc1N [AMILORIDE] | 1

tested on: Rattus norvegicus; experiment: Compound was evaluated for diuretic activity determined by the ability to induce electrolytic excretion (Cl-) at a time period of 0-24 hr for dose 27 mg/kg; format: functional, Urine; conditions: not given; method in brief: as §2

SMILES | Diuretic effect
N=C(N)NC(=O)c1nc(Cl)c(N)nc1N [AMILORIDE] | 180

tested on: Rattus norvegicus; experiment: Compound was evaluated for diuretic activity determined by the ability to induce electrolytic excretion (Cl-) at a time period of 0-24 hr for dose 81 mg/kg; format: functional, Urine; conditions: not given; method in brief: as §2

SMILES | Diuretic effect
N=C(N)NC(=O)c1nc(Cl)c(N)nc1N [AMILORIDE] | 328

tested on: Rattus norvegicus; experiment: Compound was evaluated for diuretic activity determined by the ability to induce electrolytic excretion (Cl-) at a time period of 0-24 hr for dose 9 mg/kg; format: functional, Urine; conditions: not given; method in brief: as §2

SMILES | Diuretic effect
N=C(N)NC(=O)c1nc(Cl)c(N)nc1N [AMILORIDE] | 176

tested on: Rattus norvegicus; experiment: Compound was evaluated for diuretic activity determined by the ability to induce electrolytic excretion (Cl-) at a time period of 0-5 hr for dose 3 mg/kg; format: functional, Urine; conditions: not given; method in brief: as §2

SMILES | Diuretic effect
N=C(N)NC(=O)c1nc(Cl)c(N)nc1N [AMILORIDE] | 90

tested on: Rattus norvegicus; experiment: Compound was evaluated for diuretic activity determined by the ability to induce electrolytic excretion (Cl-) at a time period of 0-5 hr for dose 81 mg/kg; format: functional, Urine; conditions: not given; method in brief: as §2

SMILES | Diuretic effect
N=C(N)NC(=O)c1nc(Cl)c(N)nc1N [AMILORIDE] | 93

tested on: Rattus norvegicus; experiment: Compound was evaluated for diuretic activity determined by the ability to induce electrolytic excretion (Cl-) at a time period of 0-5 hr for dose 9 mg/kg; format: functional, Urine; conditions: not given; method in brief: as §2

SMILES | Diuretic effect
N=C(N)NC(=O)c1nc(Cl)c(N)nc1N [AMILORIDE] | 96

tested on: Rattus norvegicus; experiment: Compound was evaluated for diuretic activity determined by the ability to induce electrolytic excretion (K+) at a time period of 0-24 hr for dose 27 mg/kg; format: functional, Urine; conditions: not given; method in brief: as §2

SMILES | Diuretic effect
N=C(N)NC(=O)c1nc(Cl)c(N)nc1N [AMILORIDE] | 82

tested on: Rattus norvegicus; experiment: Urine volumes was determined in Sprague-Dawley rats at time period of 0-5 hours at 27 mg/kg; format: functional; conditions: not given; method in brief: as §3

SMILES | Urine volume [mL]
N=C(N)NC(=O)c1nc(Cl)c(N)nc1N [AMILORIDE] | 36

tested on: Rattus norvegicus; experiment: Urine volumes was determined in Sprague-Dawley rats at time period of 0-5 hours at 3 mg/kg; format: functional; conditions: not given; method in brief: as §3

SMILES | Urine volume [mL]
N=C(N)NC(=O)c1nc(Cl)c(N)nc1N [AMILORIDE] | 35

tested on: Rattus norvegicus; experiment: Urine volumes was determined in Sprague-Dawley rats at time period of 0-5 hours at 81 mg/kg; format: functional; conditions: not given; method in brief: as §3

SMILES | Urine volume [mL]
N=C(N)NC(=O)c1nc(Cl)c(N)nc1N [AMILORIDE] | 28

tested on: Rattus norvegicus; experiment: Urine volumes was determined in Sprague-Dawley rats at time period of 0-5 hours at 9 mg/kg; format: functional; conditions: not given; method in brief: as §3

SMILES | Urine volume [mL]
N=C(N)NC(=O)c1nc(Cl)c(N)nc1N [AMILORIDE] | 33

tested on: Rattus norvegicus; experiment: Compound was evaluated for diuretic activity determined by the ability to induce electrolytic excretion (Cl-) at a time period of 0-5 hr for dose 27 mg/kg; format: functional, Urine; conditions: not given; method in brief: as §2

SMILES | Diuretic effect
N=C(N)NC(=O)c1nc(Cl)c(N)nc1N [AMILORIDE] | 105

tested on: Canis familiaris; experiment: Compound was evaluated for urinary levels (mg) after administration at time period; conditions: not given

SMILES | Urinary level [mg]
N=C(N)NC(=O)c1nc(Cl)c(N)nc1N [AMILORIDE] | 0.41
